Values after ≈ are worked out from the molar mass of the structure shown.
How the values were obtained:
[1] = AUC (0 to infinity) in CD-1 mouse at 5 mg/kg, po by LC-MS analysis; assay type: ADME, organism-based; parameters: time infinity, route oral, dose 5 mg/kg; conditions: in vivo
Outline: (§1)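 Female CD-1 mice, 5 weeks old, 3 per time point. Dosed at 10 µl/g, DMSO solution diluted in Captisol, p.o. 5 mg/kg or i.v. 2 mg/kg. Sacrifice at 5, 15, 30 min and 1, 2, 4, 7, 24 h. Plasma acetonitrile-precipitated, quantified by LC-MS/MS (C18, positive H-ESI, SRM) against a calibration curve in blank mouse plasma.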

[2] = Cmax in CD-1 mouse at 2 mg/kg, iv by LC-MS analysis; assay type: ADME, organism-based; parameters: route intravenous, dose 2 mg/kg; conditions: in vivo; outline: as §1
[3] = AUC (0 to t) in CD-1 mouse at 2 mg/kg, iv by LC-MS analysis; assay type: ADME, organism-based; parameters: dose 2 mg/kg; conditions: in vivo; outline: as §1
[4] = AUC (0 to t) in CD-1 mouse at 5 mg/kg, po by LC-MS analysis; assay type: ADME, organism-based; parameters: dose 5 mg/kg; conditions: in vivo; outline: as §1
[5] = Oral bioavailability in CD-1 mouse at 5 mg/kg by LC-MS analysis; assay type: ADME, organism-based; conditions: in vivo
Outline: (§2)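 Female CD-1 mice, 5 weeks old, 3 animals per time point. Compound dissolved in DMSO, diluted in Captisol, given p.o. at 5 mg/kg or i.v. at 2 mg/kg. Animals sacrificed at 5, 15 and 30 min and 1, 2, 4, 7 and 24 h. Plasma precipitated with cold acetonitrile and quantified by LC-MS/MS (SRM, positive H-ESI) against a blank mouse plasma calibration curve.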

[6] = Cmax in CD-1 mouse at 5 mg/kg, po by LC-MS analysis; assay type: ADME, organism-based; parameters: route oral, dose 5 mg/kg; conditions: in vivo; outline: as §1
[7] = Kinetic solubility of compound in pH 7.4 Soerensen's buffer at 500 uM measured after […] by UV-VIS absorption spectrophotometry; assay type: physicochemical; conditions: time 1.5 hrs, read-out: Kinetic_solubility
[8] = Tmax in CD-1 mouse at 2 mg/kg, iv by LC-MS analysis; assay type: ADME, organism-based; conditions: in vivo; outline: as §2
[9] = Tmax in CD-1 mouse at 5 mg/kg, po by LC-MS analysis; assay type: ADME, organism-based; conditions: in vivo; outline: as §2
[10] = AUC (0 to infinity) in CD-1 mouse at 2 mg/kg, iv by LC-MS analysis; assay type: ADME, organism-based; parameters: route intravenous, time infinity, dose 2 mg/kg; conditions: in vivo; outline: as §1
[11] = Kinetic solubility of compound in water at 500 uM measured after […] by UV-VIS absorption spectrophotometry; assay type: physicochemical; conditions: time 1.5 hrs, read-out: Kinetic_solubility

Row | Compound | AUC [1] | Cmax [2] | AUCt [3] | AUCt [4] | bioavailability [5] | Cmax [6] | solubility kinetic at […], 500 µM [7] | Tmax [8] | Tmax [9] | AUC [10] | solubility kinetic at […], 500 µM [11]
1 | Nc1n[nH]c2cc(-c3ccc(=O)n(Cc4cccc(Cl)c4)c3)ccc12 | 2410 ng·h/mL | 1490 ng/mL | 834 ng·h/mL | 2150 ng·h/mL | 100% | 1050 ng/mL | 172 µM (≈ 60.3 µg/mL) | 4.8 min | 15 min | 855 ng·h/mL | 275 µM (≈ 96.5 µg/mL)
2 | Nc1n[nH]c2cc(-c3ccc(=O)n(Cc4ccccc4F)c3)ccc12 | 674 ng·h/mL | 1670 ng/mL | 629 ng·h/mL | 517 ng·h/mL | 33% | 335 ng/mL | 466 µM (≈ 156 µg/mL) | 4.8 min | 15 min | 677 ng·h/mL | > 500 µM

Reference: ChEMBL document CHEMBL4732118, “Discovery of indazole-pyridinone derivatives as a novel class of potent and selective MNK1/2 kinase inhibitors that protecting against endotoxin-induced septic shock” (Eur J Med Chem, 2021)
